Test results: article PMC12393906 (Molecular Therapy, 2025)

Key:
mouse platelets [1] = test: Flow cytometry of P-selectin exposure and αIIbβ3 integrin activation; format: cell-based
Method in brief: (§1)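 Washed mouse platelets (2 × 10^8/mL in HEPES-Tyrode; C57BL/6 or Ero1α/β-null) were pretreated 20 min at 37°C with 0.1% DMSO vehicle or test compound. Agonist was added for 5 min at 37°C. Cells were stained 15 min with labelled anti-P-selectin or JON/A (activated αIIbβ3) and read by flow cytometry as geometric mean fluorescence intensity.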

mouse platelets [2] = test: Platelet aggregation assay and ATP secretion; format: cell-based
Method in brief: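 Washed mouse platelets (WT control, C57BL/6 or Ero1α/β-null) were pretreated 20 min at 37°C with 0.1% DMSO vehicle or test compound. After agonist addition, aggregation and ATP secretion were recorded together in a lumi-aggregometer at 37°C with stirring at 1,000 rpm.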

mouse platelets [3] = test: CCL5/RANTES in platelet releasates; format: cell-based
Method in brief: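 Washed mouse platelets (5 × 10^8 cells/mL) were pretreated 20 min at 37°C with 0.1% DMSO vehicle or test compound. They were then stimulated 10 min with 0.01 U/mL thrombin or 0.05 μg/mL CRP. CCL5/RANTES in the collected supernatant was quantified by ELISA.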

Ero1α/β-null platelets = format: cell-based, mouse
Method in brief: as §1

pancreatic islet cells = test: Glucose-stimulated insulin secretion and insulin content; format: cell-based, mouse; conditions: 1 or 5 μM; high glucose (16.7 mM)
Method in brief: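 Islets were isolated by bile-duct perfusion of type V collagenase (0.45 mg/mL), handpicked and cultured overnight in RPMI/10% FCS. They were exposed 3 h in KRBH (pH 7.4) to 2.8 mM or 16.7 mM glucose, ± vehicle (0.1% DMSO) or 1 or 5 μM test compound. Ten islets per group then had 1 h in low glucose, then 1 h at 37°C under the same conditions, in technical duplicates. Supernatant insulin and acid-ethanol-extracted content were measured by ELISA.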

C57BL/6 mice [4] = test: Complete blood counts after intravenous injection; format: in vivo, mouse; conditions: iv 0.3 μg/g BW; 10 min and 8 h after injection
C57BL/6 mice [5] = test: Intravital microscopy, laser-induced cremaster arteriolar injury; format: in vivo, mouse; conditions: iv 0.3 μg/g BW 10 min before IVM
Method in brief: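 Male mice (8–12 weeks) were anaesthetised with ketamine/xylazine ip. The cremaster was exteriorised and superfused with 37°C bicarbonate-buffered saline. Vehicle (1% DMSO) or test compound (0.3 μg/g BW) was given iv, and 10 min later DyLight 649 anti-CD42c (0.1 μg/g BW) was given. Laser ablation injured 3–4 arterioles per mouse. Median integrated platelet fluorescence was tracked over time, using […] per group.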

[6] = 1 or 2.5 μM, 0.015 U/mL thrombin or 0.05 μg/mL CRP

In the case of `O=C(O)c1cc(N2N=C(C(F)(F)F)/C(=C/c3ccc(-c4ccccc4)o3)C2=O)ccc1Cl` [EN460], the “P-selectin exposure and αIIbβ3 integrin activation” value (mouse platelets [1]; 1-5 µM, low agonist: 0.01 U/mL thrombin, 0.025 μg/mL CRP, 0.5 μM U46619, 0.5 μM A23187, concentration-dependent) is reported as “inhibited”, the “P-selectin exposure and αIIbβ3 integrin activation” value (mouse platelets [1]; 2.5 or 5 μM, high agonist: thrombin 0.1 U/mL or CRP 0.2 μg/mL, weaker effect) is reported as “still observed” and the “P-selectin exposure and αIIbβ3 integrin activation in resting platelets” value (mouse platelets [1]; M6766 5 μM, EN460 2.5 or 5 μM, no agonist) is reported as “appeared to enhance both events”. For the same compound, the ATP secretion (mouse platelets [2]; 1 μM, 0.5 µM U46619) was “without affecting ATP secretion”, the platelet aggregation (mouse platelets [2]; 1 μM, 0.5 µM U46619) was “completely inhibited U46619-induced platelet aggregation” and the “platelet aggregation and ATP secretion” value (mouse platelets [2]; 5 μM, 0.5 µM U46619) was “abolished both responses”. For the same compound, the “platelet aggregation and ATP secretion” value (mouse platelets [2]; 5 μM, 0.015 U/mL thrombin or 0.05 μg/mL CRP) was “markedly inhibited platelet aggregation and ATP secretion”, the “platelet aggregation and ATP secretion” value (mouse platelets [2]; 1-5 µM, 0.5 µM A23187) was “also inhibited platelet aggregation and ATP secretion” and the “platelet aggregation and ATP secretion” value (mouse platelets [2]; 1-5 µM, high concentration of thrombin (0.1 U/ml)) was “significantly inhibited both responses”. For the same compound, the ATP secretion (mouse platelets [2]; [6]) was “had no effect on ATP secretion”, the platelet aggregation (mouse platelets [2]; [6]) was “significantly inhibited aggregation” and the “platelet aggregation and ATP secretion” value (mouse platelets [2]; 2.5 or 5 μM, high concentration of CRP (0.2 µg/ml)) was “significantly inhibited both responses”. For the same compound, the “CCL5 secretion in resting and activated platelets” value (mouse platelets [3]; 5 μM) was “appeared to increase CCL5 secretion”, the “CCL5 secretion from activated platelets” value (mouse platelets [3]; various concentrations (1-5 μM), thrombin) was “inhibits CCL5 secretion” and the “P-selectin exposure and αIIbβ3 integrin activation in resting platelets” value (Ero1α/β-null platelets; M6766 5 μM, EN460 2.5 μM, no agonist) was “appeared to increase the levels of these surface markers”. The “agonist-induced P-selectin exposure and αIIbβ3 integrin activation” value (Ero1α/β-null platelets; various concentrations, 0.01 U/mL thrombin, 0.025 μg/mL CRP) was “significantly reduced”, the “insulin secretion or content” value (pancreatic islet cells) was “did not reduce insulin secretion or content” and the “complete blood counts (CBCs)” value (C57BL/6 mice [4]) was “did not alter CBCs”. The “initial platelet adhesion at sites of laser injury” value (C57BL/6 mice [5]) was “without affecting initial platelet adhesion” and the “platelet accumulation at sites of laser injury” value (C57BL/6 mice [5]) was “significantly inhibited platelet accumulation”.
